pIC50: −log10 of the molar value.
Key:
Plasmodium berghei [1] = assay: Parasitaemia (%) in tail blood smears from Plasmodium berghei infected ICR mice (Mus musculus) after 4 days; format: functional
Method in brief: (§1)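 P. berghei NK 65-infected ICR mice, five per group. Compounds in DMSO were given intraperitoneally once daily for four consecutive days from day 0, at 0.1–20 mg/kg/day. Five infected DMSO-dosed mice served as controls. On day 4, Giemsa-stained tail-blood thin films were read by microscopy, with 1 × 10⁴ erythrocytes counted per film, to give % parasitemia.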

[2] = The compound was tested for survival of the ICR mice (infected with Plasmodium berghei) as a symptom indicative of toxicity on day 4, at a dose of 20 mg/kg/day; format: functional, Mus musculus
Method in brief: (§2)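 P. berghei (NK 65 strain)-infected ICR mice, groups of five; compound in DMSO given intraperitoneally once daily for four consecutive days starting day 0; five infected DMSO-dosed mice as controls; survival counted on day 4 as toxicity indicator; Giemsa-stained tail blood smears, 1 × 10⁴ erythrocytes per film, for parasitemia.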

Plasmodium berghei [3] = assay: Parasitaemia (%) in tail blood smears from Plasmodium berghei infected ICR mice (Mus musculus) at 0.1-mg/kg/day for 4 days; format: functional; method in brief: as §1
[4] = The compound was tested for the dose required to cause 50% suppression of Plasmodium berghei growth in mice.; format: functional, Mus musculus
Method in brief: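 Four-day suppressive test in ICR mice infected with P. berghei NK 65, five per group. DMSO solutions were injected intraperitoneally daily on days 0–3 at 0.1–20 mg/kg/day, against infected DMSO-dosed controls. Day-4 parasitemia came from Giemsa-stained tail-blood smears, 1 × 10⁴ erythrocytes per film. EC50 is the dose giving 50% suppression of parasite growth.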

[5] = The compound was tested for survival of the ICR mice (infected with Plasmodium berghei) as a symptom indicative of toxicity on day 4, at a dose of 1.0 mg/kg/day; format: functional, Mus musculus; method in brief: as §2
[6] = The compound was tested for survival of the ICR mice (infected with Plasmodium berghei) as a symptom indicative of toxicity on day 4, at a dose of 0.1 mg/kg/day; format: functional, Mus musculus; method in brief: as §2
[7] = The compound was tested for survival of the ICR mice (infected with Plasmodium berghei) as a symptom indicative of toxicity on day 4, at a dose of 0.5 mg/kg/day; format: functional, Mus musculus; method in brief: as §2
Plasmodium berghei [8] = assay: Parasitaemia (%) in tail blood smears of Plasmodium berghei infected ICR mice (Mus musculus) at 10 mg/kg/day after 4 days; format: functional; method in brief: as §1
[9] = The compound was tested for survival of the ICR mice (infected with Plasmodium berghei) as a symptom indicative of toxicity on day 4, at a dose of 5 mg/kg/day; format: functional, Mus musculus; method in brief: as §2
Plasmodium berghei [10] = assay: Parasitaemia (%) in tail blood smears from Plasmodium berghei infected ICR mice (Mus musculus) at 0.5-mg/kg/day for 4 days; format: functional; method in brief: as §1
Plasmodium falciparum = assay: In vitro antimalarial activity against Plasmodium falciparum
[11] = test system: KATO III stomach cancer cell line; assay: The compound was tested for cytotoxicity against the growth of human gastric carcinoma cell line ( KATO III ).; format: functional, cell-based
Vero = assay: The compound was tested for cytotoxicity against monkey kidney cell line ( Vero ).; format: functional, cell-based; conditions: Chlorocebus sabaeus
Plasmodium berghei [12] = assay: Parasitaemia (%) in tail blood smears of Plasmodium berghei infected ICR mice (Mus musculus) at 2 mg/kg/day after 4 days; format: functional; method in brief: as §1
Plasmodium berghei [13] = assay: Parasitaemia (%) in tail blood smears of Plasmodium berghei infected ICR mice (Mus musculus) at 1.0 mg/kg/day after 4 days; format: functional; method in brief: as §1
[14] = The compound was tested for survival of the ICR mice (infected with Plasmodium berghei) as a symptom indicative of toxicity on day 4, at a dose of 10 mg/kg/day; format: functional, Mus musculus; method in brief: as §2
Plasmodium berghei [15] = assay: Parasitaemia (%) in tail blood smears of Plasmodium berghei infected ICR mice (Mus musculus) at 5 mg/kg/day after 4 days; format: functional; method in brief: as §1
[16] = The compound was tested for survival of the ICR mice (infected with Plasmodium berghei) as a symptom indicative of toxicity on day 4, at a dose of 2 mg/kg/day; format: functional, Mus musculus; method in brief: as §2
Plasmodium berghei [17] = assay: Parasitaemia (%) in tail blood smears of Plasmodium berghei infected ICR mice (Mus musculus) at 0.5 mg/kg/day after 4 days; format: functional; method in brief: as §1
Plasmodium berghei [18] = assay: Parasitaemia (%) in tail blood smears from Plasmodium berghei infected ICR mice (Mus musculus) at 0.1 mg/kg/day for 4 days; format: functional; method in brief: as §1
Plasmodium berghei [19] = assay: Parasitaemia (%) in tail blood smears of Plasmodium berghei infected ICR mice (Mus musculus) at 20 mg/kg/day after 4 days; format: functional; method in brief: as §1
[20] = The compound was tested for survival of the ICR mice (infected with Plasmodium berghei) as a symptom indicative of toxicity on day 4, at different doses 20 mg/kg/day; format: functional, Mus musculus; method in brief: as §2
Plasmodium berghei [21] = assay: Percent parasitaemia in tail blood smears from Plasmodium berghei infected ICR mice (Mus musculus) at 0.5-mg/kg/day after 4 days; format: functional; method in brief: as §1

Row | SMILES | Parasitemia (Plasmodium berghei [1]) [%] | Survival [2] | Parasitemia (Plasmodium berghei [3]) [%] | EC50 [4] [mg/kg/day] | Survival [5] | Survival [6] | Survival [7] | Parasitemia (Plasmodium berghei [8]) [%] | Survival [9] | pIC50 (Plasmodium falciparum) | pIC50 [11] | Parasitemia (Plasmodium berghei [12]) [%] | Parasitemia (Plasmodium berghei [13]) [%] | Survival [14] | Parasitemia (Plasmodium berghei [15]) [%] | Survival [16] | other results
1 | C[C@@H](O)C1=C[C@@H](n2cnc3c(N)ncnc32)[C@H](O)[C@@H]1O | 21 | 2 | 21 | 1 | 5 | 5 | 5 | 2 | 5 | 7.00 | 5.96 | 5 | 10 | 5 | 2 | 5 | Parasitemia (Plasmodium berghei [10]): 21%; pIC50 (Vero): < 2.74
2 | CCN(CC)CCCC(C)Nc1ccnc2cc(Cl)ccc12 (stereo not given) [CHLOROQUINE] | 21 | 5 |  | 1.8 | 5 | 5 | 5 | 2 | 5 |  |  | 7 | 18 | 5 | 3 | 5 | Parasitemia (Plasmodium berghei [17]): 20%; Parasitemia (Plasmodium berghei [18]): 21%; Parasitemia (Plasmodium berghei [19]): 1%
3 | Nc1ncnc2c1ncn2[C@@H]1C=C(CO)[C@@H](O)[C@H]1O [NEOPLANOCIN A] | 21 |  | 20 | > 5 | 5 | 5 | 5 |  | 5 | 6.70 | 6.66 | 21 | 21 | 0 | 12 | 5 | Survival [20]: 0; Parasitemia (Plasmodium berghei [21]): 21%

Reference: ChEMBL document CHEMBL1135714, “New neplanocin analogues. 12. Alternative synthesis and antimalarial effect of (6'R)-6'-C-methylneplanocin A, a potent AdoHcy hydrolase inhibitor” (J Med Chem, 2002)
